# Source: PubChem
# The list is not random: actives were taken first. Their share in the collection is about 1.5%.
# PGC1a acetyl inh = lowers PGC1a acetylation signal in U2OS cells; AlphaScreen anti-acetyl-lysine; with virally co-expressed GCN5 acetyltransferase; 350,000 compounds, 0.17% hits; inhibition, % at 15.6 µM;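 active = every replicate shows inhibition of at least 40%; inconclusive = mean inhibition at least 40% but some replicate below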;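 also: 0% = neutral control wells and 100% = positive control wells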
# MITF act = increases MITF-driven TRPM1 promoter luciferase signal; SK-MEL-5 TRPM1-promoter luciferase, 24 h; % of positive control, neutral wells = 0; activation, % at 12.5 µM; 300,000 compounds, 0.75% hits; AID 588334;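 active = mean activation of at least 80% with every replicate also reaching 80%; inconclusive = mean reaches 80% but some replicate falls short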;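 also: 0% = neutral control wells and 100% = parthenolide positive control wells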
# Wnt act = activates Wnt/beta-catenin signaling in a reporter cell assay; 300,000 compounds, 1.2% hits; activator, plate reader; activation, % at 9.35 µM; AID 743398; in the data active = activation above about 30%, passing the limit was not always enough; inconclusive = no clear call, values can overlap the other calls;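 also: 0% = neutral control wells and 100% = positive control wells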
# Cneo AK release = Cryptococcus neoformans lysis via adenylate kinase release. C. neoformans lysis, adenylate kinase release luminescence, 4 h; normalised: neutral wells 0, clomiphene wells 100. 360,000 compounds, 0.2% hits. lysis activity, % at 15 µM. AID 651654;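 active = mean lysis activity across replicates of at least 80%, whatever share of replicates individually reach that level; inactive = mean lysis activity below 80%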
#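 Test system: log-phase Cryptococcus neoformans yeast cells. Input: 5 × 10^6 yeast cells/mL. Medium: fresh YPD growth medium. Doses: single dose. Incubation: static 4 h at 37 °C with compound, 1 h detection. Measured by: luminescent adenylate kinase detection reagent. Read-out: signal increase indicating cell lysis. Benchmarks: Clomiphene.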
# Active calls of the source: *; ? = inconclusive; . = no result given.
SMILES,PGC1a acetyl inh,MITF act,Wnt act,Cneo AK release
COc1ccc(C2C(CC(=O)O)=C(Nc3ccccc3)C(=O)N2c2ccccc2)cc1 (configuration not stated),.,49.1,43.4*,-0.4
COc1ccc(CNC(=O)C[C@H]2C[C@H]3c4cc(NC(=O)C5CCC5)ccc4O[C@H]3[C@H](CO)O2)cc1,-14.7,.,.,-1.0
CC(=O)Nc1ccc2nc(NC(=O)c3ccco3)sc2c1,-8.7,19.5,15.9,-3.7
C[C@H]1CN([C@@H](C)CO)C(=O)Cc2cc(NC(=O)Nc3ccccc3)ccc2O[C@@H]1CN(C)C(=O)Nc1ccc2c(c1)OCO2,-33.2,.,.,101.1*
CCc1cccc2c(C(=O)CN3C(=O)NC4(CCCCCC4)C3=O)c[nH]c12,-19.1,101.9*,-2.3,-4.7
COc1ccc(C2=CN(Cc3ccccc3)C(c3ccccc3)CC2=O)cc1 (configuration not stated),1.3,99.9*,19.3,-10.3
O=C(Nc1ccc(Br)cn1)c1ccc2nccnc2c1,6.3,19.6,.,.
CCOC(=O)c1c(CN2CCC(C)CC2)n(C)c2cc(Br)c(OC)cc12,1.3,9.1,40.4*,.
Brc1ccccc1-c1nc2c3ccccc3ncn2n1,.,47.7,39.3*,-2.1
C[C@@H]1CN([C@@H](C)CO)C(=O)c2cccc(N(C)C)c2O[C@@H]1CN(C)C(=O)Nc1cccc2ccccc12,0.3,.,.,0.0
CNC[C@H]1Oc2ncc(C#CCC(C)C)cc2C(=O)N([C@H](C)CO)C[C@H]1C,-6.1,.,.,90.3*
CCC(=O)N1CC2(C1)CN(C(=O)Cc1ccccc1)[C@@H](CO)c1c2c2ccc(OC)cc2n1C,-4.3,.,.,.
Cc1nn(-c2ccccc2)c(C)c1C(=O)OCC(=O)Nc1ccccc1F,-10.4,100.2*,43.7*,-2.9
COc1ccc(-n2ncc3c(Nc4cccc(C)c4)ncnc32)cc1,-5.5,120.2*,-2.9,2.4
Cc1nc2nc(N)nc(OCc3ccccc3)c2nc1C,0.9,.,49.8*,-0.1
O=C(Cn1ccc([N+](=O)[O-])n1)N1CCCc2ccccc21,2.8,13.8,31.9*,-1.3
C[C@H]1CN([C@@H](C)CO)C(=O)Cc2cc(NS(=O)(=O)c3ccccc3)ccc2O[C@@H]1CN(C)Cc1ccc(Cl)c(Cl)c1,27.8,.,.,57.8
O=C(N/N=C/c1cccc2ccccc12)c1cccs1,.,55.9,34.4*,-5.6
Cc1noc(C)c1NC(=O)N(C)C[C@@H]1Oc2ccc(NS(=O)(=O)c3cn(C)cn3)cc2CC(=O)N([C@H](C)CO)C[C@@H]1C,10.6,.,.,-1.5
O=C(/C=C/c1ccc(S(=O)(=O)N2CCOCC2)cc1)NC(=S)NCCCn1ccnc1,-11.0,-20.4,31.9*,1.2
CC(=O)c1ccc(OCc2cc(C(=O)NC3CCCCC3)no2)cc1,-3.3,102.6*,31.8*,0.5
Cc1ccc(C(=O)NCC(=O)NC2CCCC2)cc1,-2.6,-0.5,1.9,-0.6
C=CCNC(=O)c1ccc2c3n(nc2c1)-c1ccc(Cl)cc1CO3,.,89.6*,43.8*,-1.2
CC1=Nc2ccccc2N=C(NC(=O)CN2CCN(c3ccccc3)CC2)C1c1ccccc1 (configuration not stated),86.1*,16.0,-1.2,.
CN(C)c1ccc(C=Cc2nccc3ccccc23)cc1,9.5,.,3.3,-10.8
SMILES,PGC1a acetyl inh,MITF act,Wnt act,Cneo AK release
Cc1ccn2c(CC(C)(C)C)c(-c3ccc(F)cc3)nc2c1,2.1,.,55.3*,.
COc1ccc(C#Cc2cnc3c(c2)C(=O)N([C@@H](C)CO)C[C@H](C)[C@@H](CN(C)C(=O)CC2CC2)O3)cc1,-0.7,.,.,88.2*
Cn1nc(C(F)(F)F)cc1-c1ccc(S(N)(=O)=O)s1,.,71.9,22.7,.
CC(=O)C1=C(c2cccc([N+](=O)[O-])c2)N(C(C)=O)n2c(C)nnc2S1,.,0.1,75.1*,.
O=C(Nc1ncccc1O)c1ccc2c(c1)OCO2,-3.0,43.4,53.9*,-3.2
CCCNC(=O)C[C@@H]1CC[C@H]2[C@@H](COC[C@H](O)CN2Cc2ccccc2F)O1,0.4,.,.,96.9*
O=C(c1ccccc1)N1C[C@@H]2[C@H](c3ccccc31)[C@@H](CO)N2C(=O)c1cccc(F)c1,-4.2,.,.,49.1
CCCC(=O)Nc1ccc2c(c1)C(=O)N(C)C[C@@H](OC)[C@@H](C)CN(C(=O)CN(C)C)[C@H](C)CO2,2.9,.,.,-4.0
Cc1ccc(NC(=S)NC(=O)C2CCCC2)cc1C,1.6,114.3*,27.5,39.3
O=C1CCN(Cc2ccccc2)C=C1c1ccc(Cl)cc1,7.6,5.7,-1.8,2.2
COc1ccc(C2CC(=O)C(c3ccc(Br)cc3)=CN2Cc2ccccc2)cc1 (configuration not stated),.,.,-1.9,.
O=C(NNC(=S)Nc1ccccc1Cl)c1ccccc1,3.2,92.9*,23.7,-6.4
